Sampled rows, rich in hits. Any-hit rate of the full collection: about 2.6%.
Vif imaging – blocks HIV Vif function; inhibition, % at 7.49 µM; HEK293T cells, Vif self-association by quenched fluorescence, imaging, 24 h; AID 602346; 340,000 compounds, 0.35% hits; in the data active = inhibition above about 50%, passing the limit was not always enough; inconclusive = no clear call, values can overlap the other calls; inactive = below about 31%
esBAF inh – inhibitors of esBAF chromatin remodeling in mouse ES cells. Bmi1-luciferase knock-in reporter, 24 h; 100% = twice the neutral-well signal. reporter increase, % at 12.5 µM. 350,000 compounds, 2% hits; in the data active = activation above about 40%; inconclusive = no clear call, values can overlap the other calls;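 also: a rise in the Bmi1 reporter signal indicates esBAF inhibition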
XiGFP reactiv – activators of X-chromosome reactivation in mouse fibroblasts; XiGFP mouse fibroblasts, % GFP-positive cells imaging, 3 d; cells co-treated with 5-aza-dC sensitizer; scaled so ellipticine positive control = 100%; activation, % at 7.58 µM; 360,000 compounds, 0.055% hits;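 active = mean normalized replicate activation at least 10% and every replicate at or above 10%; inconclusive = only one of the two criteria met; inactive = mean below 10% and not all replicates reach 10%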
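Assay system: SV40-immortalized XiGFP fibroblast cells, line 68-5-11; buffer or medium: DMEM plus 5-aza-dC sensitizer; compound: one concentration, pinned; timing: compounds 3 days, fix/stain 15 min at room temperature; benchmarks: positive control ellipticine, 6 µM final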
Wnt bcat act – activators of Wnt/beta-catenin signaling. Wnt/beta-catenin reporter cell assay, activator, plate reader. activation, % at 9.35 µM. 300,000 compounds, 1.2% hits. AID 743398; in the data active = activation above about 30%, passing the limit was not always enough; inconclusive = no clear call, values can overlap the other calls
MITF act – MITF TRPM1 promoter activation in melanoma cells; SK-MEL-5 TRPM1-promoter luciferase, 24 h; % of positive control, neutral wells = 0; activation, % at 12.5 µM; 300,000 compounds, 0.75% hits; AID 588334;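 active = mean activation of at least 80% with every replicate also reaching 80%; inconclusive = mean reaches 80% but some replicate falls short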
Large screens that a line does not name were inactive.

COC(CNc1ncnc2sc(-c3ccccc3)cc12)OC	none
Cc1ccc(C(=O)NC(=S)Nc2cccnc2Cl)cc1	Wnt bcat act 41, MITF act 145
COc1ccc2cc(C(=O)NCc3ccco3)c(=Nc3ccc(C(=O)O)cc3)oc2c1	Wnt bcat act 42 (no result: Vif imaging, XiGFP reactiv)
Cn1c(CNc2ccc(F)cc2)nc2ccccc21	esBAF inh 69 (no result: MITF act)
CO[C@H]1CN(C)C(=O)c2cc(NC(=O)Nc3ccccc3)ccc2OC[C@@H](C)N(CC2CC2)C[C@@H]1C	none (no result: Vif imaging, Wnt bcat act, MITF act)
Cc1nnc(NC(=O)Cn2nc(C)c3ccccc3c2=O)s1	Vif imaging 70
COc1ccc(-c2csc(NC(C)=O)n2)cc1OC	none (no result: XiGFP reactiv, MITF act)
CCOC(=O)c1ccc(NS(=O)C23CC4CC(CC(C4)C2)C3)cc1 (centres undefined)	esBAF inh 64.2 (no result: XiGFP reactiv, Wnt bcat act)
COc1ccc(CCNC(=O)c2cc(-c3ccccc3OC)on2)cc1OC	none (no result: XiGFP reactiv, Wnt bcat act)
COc1cccc(-c2csc(NC(C)=O)n2)c1	esBAF inh 78, MITF act 83 (no result: XiGFP reactiv, Wnt bcat act)
O=c1[nH]c2ccccc2nc1CCc1ccccc1	Wnt bcat act 31.4 (no result: esBAF inh)
O=C(NCC[C@H]1CC[C@@H](NC(=O)c2cnccn2)[C@@H](CO)O1)Nc1ccc(Cl)cc1	none (no result: Vif imaging, Wnt bcat act, MITF act)
COc1ccc(CN(C)C[C@@H]2OCCCC[C@@H](C)Oc3ccc(NC(=O)c4ccncc4)cc3C(=O)N([C@@H](C)CO)C[C@H]2C)cc1	none (no result: Vif imaging, Wnt bcat act, MITF act)
CCN1CCN(S(=O)(=O)c2ccc(C(=O)Nc3sc4c(c3C(N)=O)CCN(CC)C4)cc2)CC1	XiGFP reactiv 53.8 (no result: Vif imaging)
CCC1CCc2sc(C(=O)NNC(=S)NCC3CCCO3)cc2C1 (centres undefined)	none
Clc1ccc(/C=N/N2CCCCC2)cc1	Vif imaging inconclusive, Wnt bcat act 33, MITF act 94 (no result: esBAF inh)
COc1ccc(N=c2oc3ccc(OC)cc3cc2-c2nc3ccccc3[nH]2)cc1	esBAF inh 60.3 (no result: XiGFP reactiv, Wnt bcat act)
O=C(Nc1ccc(F)c(Cl)c1)c1cc(C2CCCN(S(=O)(=O)c3ccccc3)C2)on1 (centres undefined)	none (no result: MITF act)
Cc1[nH]nc(N)c1N=Nc1ccc(Br)cc1	none (no result: Vif imaging, esBAF inh, MITF act)
O=C(NCc1ccc(OC(F)(F)F)cc1)c1cccc2c1C(=O)c1ccc(N3CCCCC3)cc1S2(=O)=O	Vif imaging 55.1
COCC#Cc1cnc2c(c1)C(=O)N([C@@H](C)CO)C[C@@H](C)[C@@H](CN(C)S(C)(=O)=O)O2	none (no result: Vif imaging, Wnt bcat act, MITF act)
Cc1cc(C(=O)CSc2nc3ccccc3[nH]2)c(C)n1C	Wnt bcat act 62 (no result: esBAF inh, XiGFP reactiv)
CC(=O)C1=C(O)C(=O)N(c2ccccn2)C1c1ccc(Cl)cc1 (centres undefined)	esBAF inh 47
COc1c(OC(C)=O)ccc(/C=C/c2ccc3ccccc3n2)c1[N+](=O)[O-]	MITF act 113 (no result: XiGFP reactiv)
COCCNC(=O)C[C@@H]1CC[C@H]2[C@H](COc3ccc(NC(=O)Nc4ccccc4)cc3C(=O)N2C)O1	none (no result: Vif imaging, Wnt bcat act, MITF act)
CC(C)[C@H]1CCc2cnnn2COC[C@@H](c2ccccc2)NC1=O	none (no result: Vif imaging, esBAF inh, Wnt bcat act, MITF act)
O=C(C[C@@H]1C[C@@H]2c3cc(NC(=O)CC4CC4)ccc3O[C@@H]2[C@H](CO)O1)NCCc1ccccc1	none (no result: Vif imaging, Wnt bcat act, MITF act)
CCC(=O)N1CCN(c2ccc(Cl)cc2NC(=O)c2ccc([N+](=O)[O-])o2)CC1	none
COc1cc(/C=C(/C#N)C(=O)Nc2ccccc2)c(Br)cc1OCc1ccc(C(=O)O)cc1	none
Cc1ccc(Cl)c(OCC(=O)Nc2ccc3c(c2)OCCO3)c1	esBAF inh 85.8, MITF act 131.0 (no result: XiGFP reactiv, Wnt bcat act)
Cn1c(SCc2ccccc2F)nc2cccnc21	esBAF inh 43.3 (no result: XiGFP reactiv, Wnt bcat act, MITF act)
COCC(=O)N(C)C[C@@H]1Oc2ncc(C3=CCCC3)cc2C(=O)N([C@@H](C)CO)C[C@@H]1C	none (no result: Vif imaging, Wnt bcat act, MITF act)
Cc1ccc(Nc2cc(C)c3c(O)cccc3n2)cc1C	MITF act 111
COc1ccc(/C=C/C(=O)Nc2cc(C)nn2-c2nc3ccccc3[nH]2)cc1	MITF act 92.0 (no result: esBAF inh)
CNC(=O)C[C@@H]1CC[C@@H]2[C@@H](COc3ccc(NC(=O)Nc4ccc(Cl)cc4)cc3C(=O)N2C)O1	none (no result: Vif imaging, Wnt bcat act, MITF act)
CCN1CCc2c(sc(NC(=S)NC(=O)c3ccc(Cl)cc3)c2C(N)=O)C1	Vif imaging 50.8 (no result: esBAF inh, MITF act)
Cc1ccc(N=Nc2c(N)nn(-c3ccccc3)c2N)cc1	Wnt bcat act 33 (no result: esBAF inh)
O=C(C1CCC1)N1CC2(C1)[C@H](c1ccccc1)[C@H](CO)N2CCC(F)(F)F	none (no result: Vif imaging, esBAF inh, Wnt bcat act, MITF act)
CCNC(=O)N1C(=O)C2(OCCO2)c2ccccc21	none (no result: XiGFP reactiv, Wnt bcat act, MITF act)
COc1cc(NC(=O)c2nccnc2N)cc(C(=O)Nc2cccc(C(F)(F)F)c2)c1	none
Cc1ccc(/C(N)=N/OC(=O)c2cccs2)cc1	Wnt bcat act 54
CNC[C@H]1Oc2ccc(NC(=O)C3CCCCC3)cc2C(=O)N([C@@H](C)CO)C[C@@H]1C	none (no result: Vif imaging, Wnt bcat act, MITF act)
Cc1ccc(OCC(=O)Nc2ccc3c(c2)OCO3)c(C)c1	MITF act 88.5 (no result: esBAF inh)
C[C@@H]1CN([C@@H](C)CO)S(=O)(=O)c2ccc(C3=CCCCC3)cc2O[C@@H]1CN(C)Cc1ccccc1F	none (no result: Vif imaging, Wnt bcat act, MITF act)
COC(=O)c1ccc(N2CCN(CC(=O)c3ccc(C)cc3)CC2)c([N+](=O)[O-])c1	none

Screening results deposited in PubChem BioAssay by Broad Institute.
